≈ marks a conversion by molar mass, not a printed value. Values belong to the molecule of their own block, whether it stands above or below them. Calls of active or inactive are those of the source.
Tests used:
Bacillus subtilis = assay: Inhibition of N-terminal LgBiT-fused Bacillus subtilis NusB expressed in Escherichia coli BL21(DE3)pLysS interaction with C- terminal SmBiT-fused Bacillus subtilis NusE expressed in Escherichia coli BL21(DE3)pLysS at 100 uM preincubated for 10 mins followed by NusE addition and measured after 10 mins by nano-glo luciferase assay relative to control
Outline: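 NusB and NusE were mixed 1:1 at 1 µM in PBS, with compound at 100 µM. The read-out was percent inhibition of the NusB-NusE interaction.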

Enterococcus faecium = assay: Antimicrobial activity against Enterococcus faecium ATCC 19433 incubated for 20 hrs by microdilution method; format: functional; conditions: ATCC 19433, 20 h
Outline: (§1)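 Broth microdilution MIC testing done following CLSI guidelines.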

Streptococcus pneumoniae = assay: Antimicrobial activity against Streptococcus pneumoniae ATCC 49619 incubated for 20 hrs by microdilution method; format: functional; conditions: ATCC 49619, 20 h; outline: as §1
Acinetobacter baumannii = assay: Antimicrobial activity against Acinetobacter baumannii ATCC 19606 incubated for 20 hrs by microdilution method; format: functional; conditions: ATCC 19606 = CIP 70.34 = JCM 6841, 20 h; outline: as §1
Pseudomonas aeruginosa = assay: Antimicrobial activity against Pseudomonas aeruginosa ATCC 27853 incubated for 20 hrs by microdilution method; format: functional; conditions: ATCC 27853, 20 h; outline: as §1
Staphylococcus aureus [1] = assay: Growth inhibition of Staphylococcus aureus ATCC 25923 at 1/4 times MIC preincubated for 24 hrs followed by replating on agar plate and measured after overnight incubation by time-kill assay; format: functional, organism-based
Staphylococcus aureus [2] = assay: Bacteriostatic activity against Staphylococcus aureus ATCC 25923 at 1 to 4 times MIC preincubated for up to 24 hrs followed by replating on agar plate measured after overnight incubation by time-kill assay; format: functional, organism-based
Staphylococcus aureus [3] = assay: microbe, parasite or virus in culture; conditions: ATCC 25923, 20 h
Staphylococcus aureus [4] = assay: microbe, parasite or virus in culture; conditions: ATCC 29213, 20 h
[5] = microbe, parasite or virus in culture; conditions: Enterobacter cloacae, ATCC 13047, 20 h
Staphylococcus aureus [6] = assay: Antimicrobial activity against Staphylococcus aureus ATCC BAA43 incubated for 20 hrs by microdilution method; format: functional; conditions: ATCC BAA43, 20 h
Outline: (§2)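 MIC determined by microdilution following Clinical & Laboratory Standards Institute (CLSI) guidelines, read in µg/mL, against a panel of hospital- and community-acquired MRSA strains.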

[7] = tested on: Enterococcus casseliflavus; assay: Antimicrobial activity against Enterococcus casseliflavus ATCC 25788 incubated for 20 hrs by microdilution method; format: functional; conditions: ATCC 25788, 20 h; outline: as §1
[8] = tested on: Staphylococcus epidermidis; assay: Antimicrobial activity against Staphylococcus epidermidis ATCC 12228 incubated for 20 hrs by microdilution method; format: functional; conditions: ATCC 12228, 20 h; outline: as §1
[9] = Antimicrobial activity against Staphylococcus saprophyticus ATCC 15305 incubated for 20 hrs by microdilution method; format: functional, Staphylococcus saprophyticus subsp. saprophyticus; conditions: ATCC 15305, 20 h; outline: as §1
Streptococcus pyogenes = assay: Antimicrobial activity against Streptococcus pyogenes ATCC 19615 incubated for 20 hrs by microdilution method; format: functional; conditions: ATCC 19615, 20 h; outline: as §1
Streptococcus agalactiae = assay: Antimicrobial activity against Streptococcus agalactiae ATCC 12386 incubated for 20 hrs by microdilution method; format: functional; conditions: ATCC 12386, 20 h; outline: as §1
Staphylococcus aureus [10] = assay: Antimicrobial activity against Staphylococcus aureus ST239 incubated for 20 hrs by microdilution method; format: functional; conditions: CN79, 20 h; outline: as §2
Staphylococcus aureus [11] = assay: Antimicrobial activity against Staphylococcus aureus ATCC BAA44 incubated for 20 hrs by microdilution method; format: functional; conditions: ATCC BAA44, 20 h; outline: as §2
Staphylococcus aureus [12] = assay: Antimicrobial activity against Staphylococcus aureus HA W231 ST45 incubated for 20 hrs by microdilution method; format: functional; conditions: HA W231 ST45, 20 h; outline: as §2
Staphylococcus aureus [13] = assay: Antimicrobial activity against CA-methicillin-resistant Staphylococcus aureus W47 ST30 incubated for 20 hrs by microdilution method; format: functional; conditions: W47 ST30, 20 h; outline: as §2
Staphylococcus aureus [14] = assay: Antimicrobial activity against CA-methicillin-resistant Staphylococcus aureus W45 ST59 incubated for 20 hrs by microdilution method; conditions: W45 ST59, 20 h
Staphylococcus aureus [15] = assay: Antimicrobial activity against CA-methicillin-resistant Staphylococcus aureus W46 ST59 incubated for 20 hrs by microdilution method; conditions: W46 ST59, 20 h
Staphylococcus aureus [16] = assay: Antimicrobial activity against Staphylococcus aureus USA300/ST8 incubated for 20 hrs by microdilution method; conditions: USA300 ST8, 20 h
Staphylococcus aureus [17] = assay: Antimicrobial activity against Staphylococcus aureus ST22 11B086169 incubated for 20 hrs by microdilution method; format: functional; conditions: ST22 11B086169, 20 h; outline: as §2
Staphylococcus aureus [18] = assay: Antimicrobial activity against CA-methicillin-resistant Staphylococcus aureus W4 ST338 incubated for 20 hrs by microdilution method; format: functional; conditions: W4 ST338, 20 h; outline: as §2
Staphylococcus aureus [19] = assay: Antimicrobial activity against CA-methicillin-resistant Staphylococcus aureus W48 ST217 incubated for 20 hrs by microdilution method; conditions: W48 ST217, 20 h
Staphylococcus aureus [20] = assay: Antimicrobial activity against Staphylococcus aureus HA W235 ST5 incubated for 20 hrs by microdilution method; format: functional; conditions: HA W235 ST5, 20 h; outline: as §2
Staphylococcus aureus [21] = assay: Bacteriostatic activity against Staphylococcus aureus ATCC 25923 at 1/4 to 1 times MIC preincubated for up to 24 hrs followed by replating on agar plate and measured after overnight incubation by time-kill assay; format: functional, organism-based
Staphylococcus aureus [22] = assay: Bactericidal activity against Staphylococcus aureus ATCC 25923 at 4 times MIC preincubated for up to 24 hrs followed by replating on agar plate and measured after overnight incubation by time-kill; format: functional, organism-based
[23] = Cytotoxicity against human A549 cells assessed as reduction in cell viability after 48 to 72 hrs by MTT assay; format: cell-based
[24] = Cytotoxicity against human HaCaT cells assessed as reduction in cell viability after 48 to 72 hrs by MTT assay; format: cell-based
[25] = Therapeutic index, ratio of CC50 for human A549 cells to 1/2 times MIC for Staphylococcus aureus ATCC 25923; format: toxicity; conditions: read-out: TI
[26] = Therapeutic index, ratio of CC50 for human HaCaT cells to 1/2 times MIC for Staphylococcus aureus ATCC 25923; format: toxicity; conditions: read-out: TI
Erythrocyte = assay: Hemolytic activity against human erythrocytes at 0.1 to 10 ug/ml incubated for 45 mins; format: ADME, cell-based; conditions: 0.75 h
Outline: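 Hemolysis was tested on human blood cells with compound at 0.1, 1 and 10 µg/mL, judged against a nonhemolytic cut-off value.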

[27] = Apparent permeability across apical to basolateral side in human Caco2 cells by LC-MS/MS analysis; format: ADME, cell-based; conditions: Caco-2

inhibition (Bacillus subtilis): 85.3%
MIC (Enterococcus faecium): > 256 µg/mL
MIC (Streptococcus pneumoniae): 16 µg/mL (≈ 60.1 µM)
MIC (Acinetobacter baumannii): 64 µg/mL (≈ 240 µM)
MIC (Pseudomonas aeruginosa): > 256 µg/mL
MIC (Staphylococcus aureus [3]): 8 µg/mL (≈ 30 µM)
MIC (Staphylococcus aureus [4]): 16 µg/mL (≈ 60.1 µM)
MIC [5]: > 256 µg/mL
SMILES: C#Cc1cccc(/N=C/c2cc([N+](=O)[O-])ccc2O)c1
growth inhibition (GI) (Staphylococcus aureus [1]): Active
Activity (Staphylococcus aureus [2]): Active

SMILES: O=[N+]([O-])c1ccc(O)c(CNc2ccccc2Cl)c1
MIC (Staphylococcus aureus [6]): 2 µg/mL (≈ 7.18 µM)
inhibition (Bacillus subtilis): 31%
MIC (Enterococcus faecium): 32 µg/mL (≈ 115 µM)
MIC (Streptococcus pneumoniae): 8 µg/mL (≈ 28.7 µM)
MIC (Acinetobacter baumannii): 128 µg/mL (≈ 459 µM)
MIC (Pseudomonas aeruginosa): > 256 µg/mL
MIC [7]: 32 µg/mL (≈ 115 µM)
MIC [8]: 8 µg/mL (≈ 28.7 µM)
MIC [9]: 8 µg/mL (≈ 28.7 µM)
MIC (Streptococcus pyogenes): 16 µg/mL (≈ 57.4 µM)
MIC (Streptococcus agalactiae): 32 µg/mL (≈ 115 µM)
MIC (Staphylococcus aureus [10]): 8 µg/mL (≈ 28.7 µM)
MIC (Staphylococcus aureus [11]): 8 µg/mL (≈ 28.7 µM)
MIC (Staphylococcus aureus [12]): 4 µg/mL (≈ 14.4 µM)
MIC (Staphylococcus aureus [13]): 4 µg/mL (≈ 14.4 µM)
MIC (Staphylococcus aureus [14]): 8 µg/mL (≈ 28.7 µM)
MIC (Staphylococcus aureus [15]): 4 µg/mL (≈ 14.4 µM)
MIC (Staphylococcus aureus [16]): 4 µg/mL (≈ 14.4 µM)
MIC (Staphylococcus aureus [17]): 4 µg/mL (≈ 14.4 µM)
MIC (Staphylococcus aureus [18]): 4 µg/mL (≈ 14.4 µM)
MIC (Staphylococcus aureus [19]): 4 µg/mL (≈ 14.4 µM)
MIC (Staphylococcus aureus [20]): 4 µg/mL (≈ 14.4 µM)
Activity (Staphylococcus aureus [21]): Active
Activity (Staphylococcus aureus [22]): Active
CC50 [23]: 22.5 µM
CC50 [24]: 20.1 µM
selectivity ratio [25]: 6
selectivity ratio [26]: 6
Activity (Erythrocyte): Non-Toxic
Papp A→B [27]: 16.1 ×10⁻⁶ cm/s
MIC (Staphylococcus aureus [3]): 2 µg/mL (≈ 7.18 µM)
MIC (Staphylococcus aureus [4]): 2 µg/mL (≈ 7.18 µM)
MIC [5]: 256 µg/mL (≈ 919 µM)

Source: ChEMBL document CHEMBL4364256, “Design, synthesis and biological evaluation of antimicrobial diarylimine and -amine compounds targeting the interaction between the bacterial NusB and NusE proteins” (Eur J Med Chem, 2019)
